Measurements published in ChEMBL document CHEMBL4689842, “EUbOPEN Chemogenomics Library wave 1” (2021).

Tested on: U2OS
Assay: Multiplex assay against U2OS
Type: toxicity, cell-based
Details: human
Procedure, shortened: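 Phenotypes for tubulin, mitochondrial mass and membrane permeability are expressed as per cents of healthy-nucleus cells. Cells were stained live at seeding with Hoechst33342, BioTracker Green Microtubule Cytoskeleton Dye, MitoTracker Red and Annexin V Alexa Fluor 680, then imaged after compound addition on a CQ1 microscope at 37°C and 5% CO2. Machine-learning gating in CellPathfinder separated Hoechst high-intensity objects from normal cells, divided normal cells by nuclear state (healthy, pyknosed, fragmented) and divided pyknosed cells into mitotic or apoptotic.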

[1] = 12 h, 1 µM, compound concentration 1 uM, replicate 1
[2] = 12 h, 1 µM, compound concentration 1 uM, replicate 2
[3] = 12 h, 10 µM, compound concentration 10 uM, replicate 1
[4] = 12 h, 10 µM, compound concentration 10 uM, replicate 2
[5] = 24 h, 1 µM, compound concentration 1 uM, replicate 1
[6] = 24 h, 1 µM, compound concentration 1 uM, replicate 2
[7] = 24 h, 10 µM, compound concentration 10 uM, replicate 1
[8] = 24 h, 10 µM, compound concentration 10 uM, replicate 2
[9] = 48 h, 1 µM, compound concentration 1 uM, replicate 1
[10] = 48 h, 1 µM, compound concentration 1 uM, replicate 2
[11] = 48 h, 10 µM, compound concentration 10 uM, replicate 1
[12] = 48 h, 10 µM, compound concentration 10 uM, replicate 2

## O=c1cc(N2CCOCC2)oc2c(-c3cccc4c3sc3ccccc34)cccc12
[1]
  Population Apoptotic (%): 35%
  Population Fragmented Nuclei (%): 12%
  Population Healthy Nuclei (%): 76%
  Population Hoechst High Intensity Objects (%): 7%
  Population Membrane Permeable-Phenotype (%): 2%
  Population Mitochondria Different-Phenotype (%): 10%
  Population Mitotic Cells (%): 65%
  Population Normal (%): 92%
  Population Pyknosed Nuclei (%): 11%
  Population Tubulin-Different-Phenotype (%): 10%
  Total Cell Count: 120
[2]
  Population Apoptotic (%): 100%
  Population Fragmented Nuclei (%): 15%
  Population Healthy Nuclei (%): 77%
  Population Hoechst High Intensity Objects (%): 10%
  Population Mitochondria Different-Phenotype (%): 6%
  Population Mitotic Cells (%): 0%
  Population Normal (%): 90%
  Population Pyknosed Nuclei (%): 6%
  Population Tubulin-Different-Phenotype (%): 14%
  Total Cell Count: 79
[3]
  Population Apoptotic (%): 52%
  Population Fragmented Nuclei (%): 20%
  Population Healthy Nuclei (%): 47%
  Population Hoechst High Intensity Objects (%): 4%
  Population Membrane Permeable-Phenotype (%): 24%
  Population Mitochondria Different-Phenotype (%): 73%
  Population Mitotic Cells (%): 47%
  Population Normal (%): 95%
  Population Pyknosed Nuclei (%): 32%
  Population Tubulin-Different-Phenotype (%): 100%
  Total Cell Count: 190
[4]
  Population Apoptotic (%): 31%
  Population Fragmented Nuclei (%): 19%
  Population Healthy Nuclei (%): 45%
  Population Hoechst High Intensity Objects (%): 16%
  Population Membrane Permeable-Phenotype (%): 23%
  Population Mitochondria Different-Phenotype (%): 90%
  Population Mitotic Cells (%): 68%
  Population Normal (%): 83%
  Population Pyknosed Nuclei (%): 34%
  Population Tubulin-Different-Phenotype (%): 95%
  Total Cell Count: 70
[5]
  Population Apoptotic (%): 25%
  Population Fragmented Nuclei (%): 14%
  Population Healthy Nuclei (%): 74%
  Population Hoechst High Intensity Objects (%): 7%
  Population Membrane Permeable-Phenotype (%): 4%
  Population Mitochondria Different-Phenotype (%): 7%
  Population Mitotic Cells (%): 75%
  Population Normal (%): 92%
  Population Pyknosed Nuclei (%): 10%
  Population Tubulin-Different-Phenotype (%): 7%
  Total Cell Count: 118
[6]
  Population Apoptotic (%): 60%
  Population Fragmented Nuclei (%): 11%
  Population Healthy Nuclei (%): 82%
  Population Hoechst High Intensity Objects (%): 6%
  Population Membrane Permeable-Phenotype (%): 9%
  Population Mitochondria Different-Phenotype (%): 9%
  Population Mitotic Cells (%): 40%
  Population Normal (%): 93%
  Population Pyknosed Nuclei (%): 6%
  Population Tubulin-Different-Phenotype (%): 15%
  Total Cell Count: 86
[7]
  Population Apoptotic (%): 60%
  Population Fragmented Nuclei (%): 16%
  Population Healthy Nuclei (%): 27%
  Population Hoechst High Intensity Objects (%): 7%
  Population Membrane Permeable-Phenotype (%): 22%
  Population Mitochondria Different-Phenotype (%): 93%
  Population Mitotic Cells (%): 40%
  Population Normal (%): 92%
  Population Pyknosed Nuclei (%): 55%
  Population Tubulin-Different-Phenotype (%): 97%
  Total Cell Count: 242
[8]
  Population Apoptotic (%): 66%
  Population Fragmented Nuclei (%): 14%
  Population Healthy Nuclei (%): 21%
  Population Hoechst High Intensity Objects (%): 6%
  Population Membrane Permeable-Phenotype (%): 50%
  Population Mitochondria Different-Phenotype (%): 70%
  Population Mitotic Cells (%): 33%
  Population Normal (%): 94%
  Population Pyknosed Nuclei (%): 63%
  Population Tubulin-Different-Phenotype (%): 70%
  Total Cell Count: 86
[9]
  Population Apoptotic (%): 43%
  Population Fragmented Nuclei (%): 7%
  Population Hoechst High Intensity Objects (%): 5%
  Population Membrane Permeable-Phenotype (%): 3%
  Population Mitochondria Different-Phenotype (%): 8%
  Population Mitotic Cells (%): 56%
  Population Normal (%): 94%
  Population Pyknosed Nuclei (%): 18%
  Population Tubulin-Different-Phenotype (%): 9%
  Total Cell Count: 127
[10]
  Population Apoptotic (%): 18%
  Population Fragmented Nuclei (%): 16%
  Population Healthy Nuclei (%): 73%
  Population Hoechst High Intensity Objects (%): 4%
  Population Membrane Permeable-Phenotype (%): 12%
  Population Mitochondria Different-Phenotype (%): 12%
  Population Mitotic Cells (%): 81%
  Population Normal (%): 95%
  Population Pyknosed Nuclei (%): 9%
  Population Tubulin-Different-Phenotype (%): 18%
  Total Cell Count: 103
[11]
  Population Apoptotic (%): 81%
  Population Fragmented Nuclei (%): 30%
  Population Healthy Nuclei (%): 5%
  Population Hoechst High Intensity Objects (%): 13%
  Population Membrane Permeable-Phenotype (%): 55%
  Population Mitochondria Different-Phenotype (%): 88%
  Population Mitotic Cells (%): 19%
  Population Normal (%): 86%
  Population Pyknosed Nuclei (%): 63%
  Population Tubulin-Different-Phenotype (%): 77%
  Total Cell Count: 305
[12]
  Population Apoptotic (%): 80%
  Population Fragmented Nuclei (%): 22%
  Population Healthy Nuclei (%): 25%
  Population Hoechst High Intensity Objects (%): 12%
  Population Membrane Permeable-Phenotype (%): 50%
  Population Mitochondria Different-Phenotype (%): 83%
  Population Mitotic Cells (%): 20%
  Population Normal (%): 87%
  Population Pyknosed Nuclei (%): 52%
  Population Tubulin-Different-Phenotype (%): 58%
  Total Cell Count: 116

## COc1cc2ncn(-c3cc(OCc4ccccc4C(F)(F)F)c(C(N)=O)s3)c2cc1OC [GW843682X]
[1]
  Population Apoptotic (%): 54%
  Population Fragmented Nuclei (%): 15%
  Population Healthy Nuclei (%): 78%
  Population Hoechst High Intensity Objects (%): 7%
  Population Membrane Permeable-Phenotype (%): 12%
  Population Mitochondria Different-Phenotype (%): 17%
  Population Mitotic Cells (%): 45%
  Population Normal (%): 92%
  Population Pyknosed Nuclei (%): 6%
  Population Tubulin-Different-Phenotype (%): 28%
  Total Cell Count: 170
[2]
  Population Apoptotic (%): 50%
  Population Fragmented Nuclei (%): 9%
  Population Healthy Nuclei (%): 80%
  Population Hoechst High Intensity Objects (%): 10%
  Population Mitochondria Different-Phenotype (%): 10%
  Population Mitotic Cells (%): 50%
  Population Normal (%): 89%
  Population Pyknosed Nuclei (%): 9%
  Population Tubulin-Different-Phenotype (%): 20%
  Total Cell Count: 83
[3]
  Population Apoptotic (%): 54%
  Population Fragmented Nuclei (%): 12%
  Population Healthy Nuclei (%): 71%
  Population Hoechst High Intensity Objects (%): 13%
  Population Membrane Permeable-Phenotype (%): 28%
  Population Mitochondria Different-Phenotype (%): 83%
  Population Mitotic Cells (%): 45%
  Population Normal (%): 86%
  Population Pyknosed Nuclei (%): 15%
  Population Tubulin-Different-Phenotype (%): 97%
  Total Cell Count: 185
[4]
  Population Apoptotic (%): 50%
  Population Fragmented Nuclei (%): 13%
  Population Healthy Nuclei (%): 75%
  Population Hoechst High Intensity Objects (%): 6%
  Population Membrane Permeable-Phenotype (%): 25%
  Population Mitochondria Different-Phenotype (%): 88%
  Population Mitotic Cells (%): 50%
  Population Normal (%): 93%
  Population Pyknosed Nuclei (%): 11%
  Population Tubulin-Different-Phenotype (%): 98%
  Total Cell Count: 68
[5]
  Population Apoptotic (%): 62%
  Population Fragmented Nuclei (%): 14%
  Population Healthy Nuclei (%): 76%
  Population Hoechst High Intensity Objects (%): 3%
  Population Mitochondria Different-Phenotype (%): 22%
  Population Mitotic Cells (%): 37%
  Population Normal (%): 96%
  Population Pyknosed Nuclei (%): 8%
  Population Tubulin-Different-Phenotype (%): 20%
  Total Cell Count: 166
[6]
  Population Apoptotic (%): 55%
  Population Fragmented Nuclei (%): 11%
  Population Healthy Nuclei (%): 74%
  Population Hoechst High Intensity Objects (%): 5%
  Population Membrane Permeable-Phenotype (%): 10%
  Population Mitochondria Different-Phenotype (%): 19%
  Population Mitotic Cells (%): 44%
  Population Normal (%): 94%
  Population Pyknosed Nuclei (%): 14%
  Population Tubulin-Different-Phenotype (%): 17%
  Total Cell Count: 85
[7]
  Population Apoptotic (%): 51%
  Population Fragmented Nuclei (%): 14%
  Population Healthy Nuclei (%): 66%
  Population Hoechst High Intensity Objects (%): 9%
  Population Membrane Permeable-Phenotype (%): 42%
  Population Mitochondria Different-Phenotype (%): 90%
  Population Mitotic Cells (%): 48%
  Population Normal (%): 90%
  Population Pyknosed Nuclei (%): 18%
  Population Tubulin-Different-Phenotype (%): 98%
  Total Cell Count: 190
[8]
  Population Apoptotic (%): 50%
  Population Fragmented Nuclei (%): 13%
  Population Healthy Nuclei (%): 69%
  Population Membrane Permeable-Phenotype (%): 41%
  Population Mitochondria Different-Phenotype (%): 91%
  Population Mitotic Cells (%): 50%
  Population Pyknosed Nuclei (%): 17%
  Population Tubulin-Different-Phenotype (%): 97%
  Total Cell Count: 67
[9]
  Population Apoptotic (%): 71%
  Population Fragmented Nuclei (%): 16%
  Population Healthy Nuclei (%): 66%
  Population Hoechst High Intensity Objects (%): 8%
  Population Membrane Permeable-Phenotype (%): 16%
  Population Mitochondria Different-Phenotype (%): 33%
  Population Mitotic Cells (%): 28%
  Population Normal (%): 91%
  Population Pyknosed Nuclei (%): 16%
  Population Tubulin-Different-Phenotype (%): 18%
  Total Cell Count: 160
[10]
  Population Apoptotic (%): 62%
  Population Fragmented Nuclei (%): 9%
  Population Healthy Nuclei (%): 79%
  Population Hoechst High Intensity Objects (%): 6%
  Population Membrane Permeable-Phenotype (%): 27%
  Population Mitochondria Different-Phenotype (%): 37%
  Population Mitotic Cells (%): 37%
  Population Normal (%): 93%
  Population Pyknosed Nuclei (%): 10%
  Population Tubulin-Different-Phenotype (%): 34%
  Total Cell Count: 91
[11]
  Population Apoptotic (%): 78%
  Population Fragmented Nuclei (%): 17%
  Population Healthy Nuclei (%): 53%
  Population Hoechst High Intensity Objects (%): 9%
  Population Membrane Permeable-Phenotype (%): 71%
  Population Mitochondria Different-Phenotype (%): 93%
  Population Mitotic Cells (%): 21%
  Population Normal (%): 90%
  Population Pyknosed Nuclei (%): 29%
  Population Tubulin-Different-Phenotype (%): 97%
  Total Cell Count: 187
[12]
  Population Apoptotic (%): 71%
  Population Fragmented Nuclei (%): 18%
  Population Healthy Nuclei (%): 62%
  Population Hoechst High Intensity Objects (%): 6%
  Population Membrane Permeable-Phenotype (%): 68%
  Population Mitochondria Different-Phenotype (%): 88%
  Population Mitotic Cells (%): 28%
  Population Normal (%): 93%
  Population Pyknosed Nuclei (%): 19%
  Total Cell Count: 78
